Source: ChEMBL document CHEMBL1124504, “Azido glycols: potent, low molecular weight renin inhibitors containing an unusual post scissile site residue” (J Med Chem, 1989)
In brackets after ≈: the same amount, converted by molar mass.

Tests used:
Renin [1] = molecular target: T1, Renin (Homo sapiens, UniProt P00797); experiment: Inhibitory activity against purified human renal renin at pH 6.0
T1 sequence (P00797 whole entry): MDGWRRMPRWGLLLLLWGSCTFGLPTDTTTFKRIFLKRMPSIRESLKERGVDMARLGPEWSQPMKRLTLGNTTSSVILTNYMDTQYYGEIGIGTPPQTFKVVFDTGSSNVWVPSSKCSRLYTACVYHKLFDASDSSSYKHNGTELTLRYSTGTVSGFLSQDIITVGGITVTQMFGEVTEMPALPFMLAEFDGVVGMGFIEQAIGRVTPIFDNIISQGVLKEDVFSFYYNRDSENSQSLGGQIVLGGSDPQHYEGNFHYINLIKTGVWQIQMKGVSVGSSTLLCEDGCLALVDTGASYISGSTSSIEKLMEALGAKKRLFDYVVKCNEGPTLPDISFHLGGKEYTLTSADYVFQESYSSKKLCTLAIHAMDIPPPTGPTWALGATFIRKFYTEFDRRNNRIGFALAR

Renin [2] = molecular target: T1, Renin; experiment: Inhibitory activity against purified human renal renin at pH 6.0
Renin [3] = molecular target: T1, Renin; experiment: Inhibitory activity against human plasma renin at pH 7.4; format: cell-free
Rattus norvegicus [4] = species: Rattus norvegicus; experiment: In vitro intestinal permeability in rats; format: ADME
Summary of the method: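 Rat jejunum removed after cervical dislocation, washed with balanced electrolyte solution at 4 °C. Central 30 cm mounted for recirculating luminal perfusion (30 mL) at 37 °C under 95% O2-5% CO2. Inhibitor added mucosally at 100 μM with 3H-PEG-900 baseline marker. Mucosal and serosal samples taken every 15 min for 150 min. Inhibitor measured by HPLC-UV and PEG by scintillation. P = J/ΔC from steady-state (45-120 min) regression, cm/h; mean ± SE, n = 2.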

Rattus norvegicus [5] = experiment: Plasma levels in the portal blood vessel of rat after 10 min of administration of 10 mg/kg intraduodenally; format: functional, organism-based; design: dose 10 mg/kg
Summary of the method: (§1)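 Male Sprague-Dawley rats, fasted overnight, ≥150 g, under inactin (80 mg/kg ip), pylorus ligated. Carotid and portal vein catheterized. 10 mg/kg injected into the duodenum; paired blood drawn at 10 min. Plasma acetonitrile-precipitated, serially diluted, dried.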

Rattus norvegicus [6] = experiment: Plasma levels in the systemic blood vessel of rat after 10 min of administration of 10 mg/kg intraduodenally; format: functional, organism-based; design: dose 10 mg/kg
Summary of the method: as §1

[7] = Solubility in pH 6.5 buffer; format: physicochemical
Summary of the method: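 About 10 mg shaken in 1 mL 0.01 M phosphate buffer, pH 6.5, for 24 h at 37 °C. Suspension filtered through glass wool, diluted in mobile phase, and quantified by HPLC with detection at 214 nm; reported as mg/mL.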

Row | Compound | IC50 (Renin [1]) | IC50 (Renin [2]) | IC50 (Renin [3]) | solubility [7] | other results
1 | [N-]=[N+]=NC[C@@H](O)[C@@H](O)[C@@H](CC1CCCCC1)NC(=O)[C@H](Cc1c[nH]cn1)NC(=O)[C@H](Cc1ccccc1)NC(=O)C1CCOCC1 | 0.7 nM | – | 7.6 nM | 23 µg/mL (≈ 36 µM) | –
2 | CC(C)(C)OC(=O)N[C@@H](Cc1ccccc1)C(=O)N[C@@H](Cc1cnc[nH]1)C(=O)N[C@H](CC1CCCCC1)[C@H](O)C(O)(CO)CN=[N+]=[N-] (stereo partly drawn) | – | 4.8 nM | – | – | –
3 | CC(C)(C)OC(=O)N[C@@H](Cc1ccccc1)C(=O)N[C@@H](Cc1c[nH]cn1)C(=O)N[C@H](CC1CCCCC1)[C@H](O)CCN=[N+]=[N-] | – | 20 nM | – | – | –
4 | COc1ccc(C[C@H](NC(=O)C(C)C)C(=O)N[C@@H](Cc2cnc[nH]2)C(=O)N[C@H](CC2CCCCC2)[C@H](O)[C@H](O)CN=[N+]=[N-])cc1 | 2 nM | – | 10 nM | 29 µg/mL (≈ 46.3 µM) | Permeability (Rattus norvegicus [4]): 0.79 cm (10e3*hr)-1
5 | COc1ccc(C[C@H](NC(=O)C(C)C)C(=O)N[C@@H](Cc2c[nH]cn2)C(=O)N[C@H](CC2CCCCC2)[C@H](O)[C@H](O)CN=[N+]=[N-])cc1 | – | – | – | – | Plasma level (Rattus norvegicus [5]): 53 ng/mL; Plasma level (Rattus norvegicus [6]): 12 ng/mL
6 | CC(C)(C)OC(=O)N[C@@H](Cc1ccccc1)C(=O)N[C@@H](Cc1c[nH]cn1)C(=O)N[C@H](CC1CCCCC1)[C@H](O)[C@@H](O)CN=[N+]=[N-] | – | 26 nM | – | – | –
7 | Cn1c(=O)c2[nH]cnc2n(C)c1=O.O [THEOPHYLLINE] | – | – | – | – | Permeability (Rattus norvegicus [4]): 22.35 cm (10e3*hr)-1

Second part, led by results:

Row | IC50 (Renin [1]) | IC50 (Renin [2]) | IC50 (Renin [3]) | solubility [7] | Compound | other results
8 | 0.4 nM | 0.4 nM | 9 nM | – | CC(C)(C)OC(=O)N[C@@H](Cc1ccccc1)C(=O)N[C@@H](Cc1c[nH]cn1)C(=O)N[C@H](CC1CCCCC1)[C@H](O)[C@H](O)CN=[N+]=[N-] | –
9 | 4 nM | – | 20 nM | 1000 µg/mL (≈ 1490 µM) | COc1ccc(C[C@H](NC(=O)N2CCOCC2)C(=O)N[C@@H](Cc2c[nH]cn2)C(=O)N[C@H](CC2CCCCC2)[C@H](O)[C@H](O)CN=[N+]=[N-])cc1 | Permeability (Rattus norvegicus [4]): 4.25 cm (10e3*hr)-1; Plasma level (Rattus norvegicus [5]): 230 ng/mL; Plasma level (Rattus norvegicus [6]): 15 ng/mL
10 | 0.55 nM | – | 3.3 nM | 13 µg/mL (≈ 21.8 µM) | CC(C)C(=O)N[C@@H](Cc1ccccc1)C(=O)N[C@@H](Cc1c[nH]cn1)C(=O)N[C@H](CC1CCCCC1)[C@H](O)[C@H](O)CN=[N+]=[N-] | –
11 | – | 7.5 nM | – | – | CC(C)(C)OC(=O)N[C@@H](Cc1ccccc1)C(=O)N[C@@H](Cc1cnc[nH]1)C(=O)N[C@H](CC1CCCCC1)[C@H](O)CN=[N+]=[N-] | –
12 | – | 55 nM | – | – | C=C(CN=[N+]=[N-])[C@@H](O)[C@@H](CC1CCCCC1)NC(=O)[C@H](Cc1c[nH]cn1)NC(=O)[C@H](Cc1ccccc1)NC(=O)OC(C)(C)C | –
13 | 0.67 nM | – | 2.4 nM | 2600 µg/mL (≈ 4060 µM) | [N-]=[N+]=NC[C@@H](O)[C@@H](O)[C@@H](CC1CCCCC1)NC(=O)[C@H](Cc1cnc[nH]1)NC(=O)[C@H](Cc1ccccc1)NC(=O)N1CCOCC1 | –
14 | – | 370 nM | – | – | CC(C)(C)OC(=O)N[C@@H](Cc1ccccc1)C(=O)N[C@@H](Cc1cnc[nH]1)C(=O)N[C@H](CC1CCCCC1)[C@H](O)[C@@H](CO)CN=[N+]=[N-] | –
15 | – | 5.4 nM | – | – | CC(C)(C)OC(=O)N[C@@H](Cc1ccccc1)C(=O)N[C@@H](Cc1c[nH]cn1)C(=O)N[C@H](CC1CCCCC1)[C@H](O)C(=O)CN=[N+]=[N-] | –
16 | – | 10 nM | – | – | CC(C)(C)OC(=O)N[C@@H](Cc1ccccc1)C(=O)N[C@@H](Cc1c[nH]cn1)C(=O)N[C@H](CC1CCCCC1)[C@H](O)[C@H](CO)CN=[N+]=[N-] | –
